Measured values from ChEMBL document CHEMBL1138351, “Small, potent, and selective diaryl phosphonate inhibitors for urokinase-type plasminogen activator with in vivo antimetastatic properties” (J Med Chem, 2007).
Values belong to the compound of their own block, whether it stands above or below them. The source made the active and inactive calls. No cut-off for these calls is given here.

What was measured:
Coagulation factor X [1] = target: T1, Coagulation factor X (Homo sapiens, UniProt P00742); assay: Inhibition of factor 10a at 250 uM
[2] = target: T2, Urokinase-type plasminogen activator (Homo sapiens, UniProt P00749)
Homo sapiens [3] = species on record: Homo sapiens; assay: Selectivity index, ratio of IC50 for human plasmin to IC50 for human uPA
Outline: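 Selectivity index is IC50(plasmin)/IC50(uPA). Plasmin: human plasma-derived, about 5 mU, 580 µM S-2366, Tris pH 7.4. uPA: human, about 1 mU, 250 µM S-2444, 50 mM Tris pH 8.8. Both had 15 min preincubation at 37 °C, 405 nm initial rates in duplicate, and a four-parameter logistic fit.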

Prothrombin [4] = target: T3, Prothrombin (Homo sapiens, UniProt P00734); assay: Inhibition of human thrombin at 250 uM
Outline: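 Human plasma thrombin was assayed at 37 °C in Tris pH 8.3. IC50 was obtained from a four-parameter logistic fit.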

Homo sapiens [5] = species on record: Homo sapiens; assay: Selectivity index, ratio of IC50 for human recombinant tPA to IC50 for human uPA
Homo sapiens [6] = species on record: Homo sapiens; assay: Selectivity index, ratio of IC50 for human factor 10a to IC50 for human uPA
Coagulation factor X [7] = target: T1, Coagulation factor X; assay: Inhibition of factor 10a
Outline: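 Human factor Xa (FX activated with Russell's viper venom) at about 5 mU was preincubated with inhibitor (0–250 µM final) for 15 min at 37 °C. […] IC50 came from a four-parameter logistic fit.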

Prothrombin [8] = target: T3, Prothrombin; assay: Inhibition of human thrombin
Outline: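 Human plasma thrombin was assayed at 37 °C in Tris pH 8.3. […] Initial rate was read at 405 nm, in duplicate. IC50 was obtained from a four-parameter logistic fit.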

[9] = target: T2, Urokinase-type plasminogen activator; remark: listed apart in the source
Homo sapiens [10] = species on record: Homo sapiens; assay: Selectivity index, ratio of IC50 for human thrombin to IC50 for human uPA
Outline: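 Selectivity index is IC50(thrombin)/IC50(uPA). Thrombin: human plasma-derived, about 5 mU, 580 µM S-2366, Tris pH 8.3. uPA: human, about 1 mU, 250 µM S-2444, 50 mM Tris pH 8.8. Both had 15 min preincubation at 37 °C, 405 nm initial rates in duplicate, and a four-parameter logistic fit.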

[11] = target: Tissue-type plasminogen activator (Homo sapiens, UniProt P00750); assay: Inhibition of human recombinant tPA
Plasminogen = Plasminogen (Homo sapiens, UniProt P00747); assay: Inhibition of human plasmin
Outline: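 Plasmin from human plasma at about 5 mU was preincubated with inhibitor (0–250 µM final) for 15 min at 37 °C. Substrate was S-2366 at 580 µM in Tris pH 7.4. Initial rate was read at 405 nm, in duplicate. IC50 came from a four-parameter logistic fit.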

Prothrombin [12] = target: T3, Prothrombin; assay: Inhibition of thrombin at 100 uM
Coagulation factor X [13] = target: T1, Coagulation factor X; assay: Inhibition of factor 10a at 62 uM

T1 sequence (P00742 41-179 limits assumed): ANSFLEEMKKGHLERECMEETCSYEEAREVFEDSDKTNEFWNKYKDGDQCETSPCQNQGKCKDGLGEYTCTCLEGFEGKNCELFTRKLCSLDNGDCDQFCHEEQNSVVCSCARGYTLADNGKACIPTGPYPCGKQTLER
T1 sequence (P00742 235-488 limits assumed): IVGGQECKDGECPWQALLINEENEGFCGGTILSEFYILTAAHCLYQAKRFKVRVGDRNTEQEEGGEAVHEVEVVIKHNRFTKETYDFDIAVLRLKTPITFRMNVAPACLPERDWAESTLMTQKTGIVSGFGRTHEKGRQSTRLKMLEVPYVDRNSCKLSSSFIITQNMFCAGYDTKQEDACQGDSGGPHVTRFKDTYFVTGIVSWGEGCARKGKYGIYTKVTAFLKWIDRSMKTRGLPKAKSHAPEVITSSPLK
Plasminogen, sequence (P00747 97-580 limits assumed): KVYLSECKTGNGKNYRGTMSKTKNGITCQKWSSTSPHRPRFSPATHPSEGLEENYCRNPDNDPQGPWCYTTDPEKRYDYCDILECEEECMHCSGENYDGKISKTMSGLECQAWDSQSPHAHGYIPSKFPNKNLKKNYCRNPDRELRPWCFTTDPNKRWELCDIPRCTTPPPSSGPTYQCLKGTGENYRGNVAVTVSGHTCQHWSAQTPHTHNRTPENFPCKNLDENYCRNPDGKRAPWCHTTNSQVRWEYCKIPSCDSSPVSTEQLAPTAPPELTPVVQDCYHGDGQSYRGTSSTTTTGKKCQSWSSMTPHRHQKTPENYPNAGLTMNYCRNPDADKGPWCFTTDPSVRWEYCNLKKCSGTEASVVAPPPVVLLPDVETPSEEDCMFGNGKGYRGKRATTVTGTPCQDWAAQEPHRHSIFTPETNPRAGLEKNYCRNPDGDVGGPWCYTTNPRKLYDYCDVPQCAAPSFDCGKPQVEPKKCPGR
Plasminogen, sequence (P00747 581-810 limits assumed): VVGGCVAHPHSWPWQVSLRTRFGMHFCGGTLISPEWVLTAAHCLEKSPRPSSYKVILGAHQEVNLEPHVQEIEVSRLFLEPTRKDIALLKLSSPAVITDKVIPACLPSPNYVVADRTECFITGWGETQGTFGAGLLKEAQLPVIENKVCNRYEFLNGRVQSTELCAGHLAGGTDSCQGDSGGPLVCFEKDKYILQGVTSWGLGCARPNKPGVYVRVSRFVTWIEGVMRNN
Tissue-type plasminogen activator, sequence (P00750 whole entry): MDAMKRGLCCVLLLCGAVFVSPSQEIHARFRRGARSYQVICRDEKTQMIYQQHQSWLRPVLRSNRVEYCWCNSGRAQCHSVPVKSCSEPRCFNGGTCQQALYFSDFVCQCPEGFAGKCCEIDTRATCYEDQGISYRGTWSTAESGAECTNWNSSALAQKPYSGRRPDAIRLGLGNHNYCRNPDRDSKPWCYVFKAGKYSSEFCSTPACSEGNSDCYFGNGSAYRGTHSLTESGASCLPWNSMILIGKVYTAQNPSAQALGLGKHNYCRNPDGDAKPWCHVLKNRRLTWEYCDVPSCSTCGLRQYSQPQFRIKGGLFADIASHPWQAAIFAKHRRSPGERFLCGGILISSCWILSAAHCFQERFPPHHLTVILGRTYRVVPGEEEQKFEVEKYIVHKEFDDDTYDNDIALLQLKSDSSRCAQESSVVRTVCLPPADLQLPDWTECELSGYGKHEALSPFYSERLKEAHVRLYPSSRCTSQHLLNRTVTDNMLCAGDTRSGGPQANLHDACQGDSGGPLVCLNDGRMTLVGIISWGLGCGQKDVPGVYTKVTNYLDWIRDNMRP

SMILES: N=C(N)c1ccc(CC(NC(=O)OCc2ccccc2)P(=O)(Oc2ccccc2)Oc2ccccc2)cc1 (stereo not drawn)
inhibition (Coagulation factor X [1]): 65%
Kapp [2]: 2000 M⁻¹ s⁻¹

SMILES: CC(C)c1cc(C(C)C)c(S(=O)(=O)NC(Cc2ccc(NC(=N)N)cc2)P(=O)(Oc2ccccc2)Oc2ccccc2)c(C(C)C)c1 (stereo not drawn)
Ratio IC50 (Homo sapiens [3]): 500
inhibition (Prothrombin [4]): 60%
Kapp [2]: 1600 M⁻¹ s⁻¹
Ratio IC50 (Homo sapiens [5]): 60
Ratio IC50 (Homo sapiens [6]): 80

SMILES: CS(=O)(=O)NC(Cc1ccc(NC(=N)N)cc1)P(=O)(Oc1ccccc1)Oc1ccccc1 (stereo not drawn)
IC50 (Coagulation factor X [7]): 250 µM
IC50 (Prothrombin [8]): 125 µM
Kapp [2]: 140000 M⁻¹ s⁻¹

SMILES: N=C(N)NCCCC(NC(=O)OCc1ccccc1)P(=O)(Oc1ccccc1)Oc1ccccc1 (stereo not drawn)
IC50 [9]: 0.84 µM
Ratio IC50 (Homo sapiens [3]): 35
inhibition (Coagulation factor X [1]): 70%
IC50 (Prothrombin [8]): 0.78 µM
Kapp [2]: 100 M⁻¹ s⁻¹
Ratio IC50 (Homo sapiens [10]): 0.9
IC50 [11]: 44 µM
IC50 (Plasminogen): 30 µM
Ratio IC50 (Homo sapiens [5]): 50

SMILES: CC(=O)NC(Cc1ccc(NC(=N)N)cc1)P(=O)(Oc1ccccc1)Oc1ccccc1 (stereo not drawn)
IC50 [9]: 0.0072 µM
Kapp [2]: 1.4e+06 M⁻¹ s⁻¹

SMILES: N=C(N)Nc1ccc(CC(NC(=O)c2ccccc2)P(=O)(Oc2ccccc2)Oc2ccccc2)cc1 (stereo not drawn)
Kapp [2]: 2400 M⁻¹ s⁻¹

SMILES: N=C(N)Nc1ccc(CC(NC(=O)OCc2ccccc2)P(=O)(Oc2ccccc2)Oc2ccccc2)cc1 (stereo not drawn)
Kapp [2]: 42000 M⁻¹ s⁻¹

SMILES: N=C(N)c1ccc(CCC(NC(=O)OCc2ccccc2)P(=O)(Oc2ccccc2)Oc2ccccc2)cc1 (stereo not drawn)
Ratio IC50 (Homo sapiens [3]): 7
Kapp [2]: 140 M⁻¹ s⁻¹
Ratio IC50 (Homo sapiens [10]): 20
Ratio IC50 (Homo sapiens [5]): 70
Ratio IC50 (Homo sapiens [6]): 15

SMILES: CCOC(=O)NC(Cc1ccc(NC(=N)N)cc1)P(=O)(Oc1ccccc1)Oc1ccccc1 (stereo not drawn)
Kapp [2]: 40000 M⁻¹ s⁻¹

Ki [9]: 0.016 µM
Activity (Prothrombin [12]): inactive
Ki [11]: > 2.5 µM
Ki (Plasminogen): 40 µM
SMILES: C[C@H](NC(=O)[C@@H](CO)NS(=O)(=O)Cc1ccccc1)C(=O)NCc1ccc(NC(=N)N)cc1

SMILES: CC(=O)Nc1ccc(OP(=O)(Oc2ccc(NC(C)=O)cc2)C(Cc2ccc(NC(=N)N)cc2)NS(C)(=O)=O)cc1 (stereo not drawn)
Ratio IC50 (Homo sapiens [3]): 550
inhibition (Coagulation factor X [1]): 55%
Kapp [2]: 210000 M⁻¹ s⁻¹
Ratio IC50 (Homo sapiens [10]): 700
Ratio IC50 (Homo sapiens [5]): 1000

SMILES: N=C(N)Nc1ccc(CC(NS(=O)(=O)c2cccc3ccccc23)P(=O)(Oc2ccccc2)Oc2ccccc2)cc1 (stereo not drawn)
Kapp [2]: 7300 M⁻¹ s⁻¹

SMILES: C[C@H](NC(=O)[C@@H](CO)NS(=O)(=O)Cc1ccccc1)C(=O)NC(Cc1ccc(NC(=N)N)cc1)P(=O)(Oc1ccccc1)Oc1ccccc1 (stereo partly drawn)
IC50 [9]: 0.004 µM
IC50 (Coagulation factor X [7]): 33.5 µM

SMILES: CC(=O)Nc1ccc(OP(=O)(Oc2ccc(NC(C)=O)cc2)C(Cc2ccc(NC(=N)N)cc2)NC(=O)OCc2ccccc2)cc1 (stereo not drawn)
Ratio IC50 (Homo sapiens [3]): 200
Kapp [2]: 80000 M⁻¹ s⁻¹
Ratio IC50 (Homo sapiens [10]): 90
Ratio IC50 (Homo sapiens [5]): 1700
Ratio IC50 (Homo sapiens [6]): 23000

SMILES: N=C(N)c1ccc(C(NC(=O)OCc2ccccc2)P(=O)(Oc2ccccc2)Oc2ccccc2)cc1 (stereo not drawn)
Kapp [2]: 43 M⁻¹ s⁻¹

Ki (Coagulation factor X [7]): > 1000 µM
Ki (Prothrombin [8]): > 1000 µM
Ki [11]: > 1000 µM
Ki (Plasminogen): > 1000 µM
SMILES: N=C(N)Nc1ccc(CNC(=O)OCc2ccccc2)cc1

SMILES: N=C(N)Nc1ccc(CC(NS(=O)(=O)Cc2ccccc2)P(=O)(Oc2ccccc2)Oc2ccccc2)cc1 (stereo not drawn)
Kapp [2]: 19000 M⁻¹ s⁻¹
inhibition (Coagulation factor X [13]): 59%
